Data from ChEMBL document CHEMBL1146569, “The pterocellins, novel bioactive alkaloids from the marine bryozoan Pterocella vesiculosa” (J Nat Prod, 2003).

Legend:
Pseudomonas aeruginosa = assay: Antimicrobial activity against Pseudomonas aeruginosa assessed per disk; type: functional
Candida albicans = assay: Antimicrobial activity against Candida albicans assessed per disk; type: functional
MCF7 = assay: Growth inhibition of human MCF7 cells; type: functional
Malme-3M = assay: Growth inhibition of human MALME-3M cells; type: functional
K562 = assay: Growth inhibition of human K562 cells; type: functional
HOP-92 = assay: Growth inhibition of human HOP92 cells; type: functional
HCT-15 = assay: Growth inhibition of human HCT15 cells; type: functional
A498 = assay: Growth inhibition of human A498 cells; type: functional
KM12 = assay: Growth inhibition of human KM12 cells; type: functional
U-251 = assay: Growth inhibition of human U251 cells; type: functional
MDA-N = assay: Growth inhibition of human MDA-N cells; type: functional
TK-10 = assay: Growth inhibition of human TK10 cells; type: functional
PC-3 = assay: Growth inhibition of human PC3 cells; type: functional
SF-539 = assay: Growth inhibition of human SF539 cells; type: functional
HCT-116 = assay: Growth inhibition of human HCT116 cells; type: functional
OVCAR-8 = assay: Growth inhibition of human OVCAR8 cells; type: functional
EKVX = assay: Growth inhibition of human EKVX cells; type: functional
SF-295 = assay: Growth inhibition of human SF295 cells; type: functional
UACC-62 = assay: Growth inhibition of human UACC62 cells; type: functional
SW-620 = assay: Growth inhibition of human SW620 cells; type: functional
A549 = assay: Growth inhibition of human A549 cells; type: functional
SK-MEL-28 = assay: Growth inhibition of human SK-MEL-28 cells; type: functional
NCI-H226 = assay: Growth inhibition of human NCI-H226 cells; type: functional
SK-MEL-5 = assay: Growth inhibition of human SK-MEL-5 cells; type: functional
SK-OV-3 = assay: Growth inhibition of human SKOV3 cells; type: functional
[1] = tested on: Trichophyton mentagrophytes; assay: Antimicrobial activity against Trichophyton mentagrophytes assessed per disk; type: functional
LOX IMVI = assay: Growth inhibition of human LOXIMVI cells; type: functional
NCI-H460 = assay: Growth inhibition of human NCI-H460 cells; type: functional
[2] = Growth inhibition of human […] cells; type: functional
[3] = Cytotoxicity against african green monkey BSC1 cells at 40 ug/disk; type: cell-based; settings: chlorocebus aethiops, bsc-1
Method in brief: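 BSC-1 cells (ATCC CCL 26), a line derived from African green monkey kidney, are the host cells of the combined antiviral/cytotoxicity assay. Cytotoxicity is scored on these cells within that assay.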

RXF 393 = assay: Growth inhibition of human RXF393 cells; type: functional
OVCAR-4 = assay: Growth inhibition of human OVCAR4 cells; type: functional
CAKI-1 = assay: Growth inhibition of human Caki1 cells; type: functional
ACHN = assay: Growth inhibition of human ACHN cells; type: functional
COLO 205 = assay: Growth inhibition of human COLO205 cells; type: functional
HT-29 = assay: Growth inhibition of human HT-29 cells; type: functional
NCI-H23 = assay: Growth inhibition of human NCI-H23 cells; type: functional
Amorphotheca resinae = assay: Antimicrobial activity against Cladosporium resinae assessed per disk; type: functional
SR = assay: Growth inhibition of human SR cells; type: functional
NCI-H322M = assay: Growth inhibition of human NCI-H322M cells; type: functional
NCI-H522 = assay: Growth inhibition of human NCI-H522 cells; type: functional
SNB-19 = assay: Growth inhibition of human SNB19 cells; type: functional
HCC 2998 = assay: Growth inhibition of human HCC2998 cells; type: functional
OVCAR-3 = assay: Growth inhibition of human OVCAR-3 cells; type: functional
Escherichia coli = assay: Antimicrobial activity against Escherichia coli assessed per disk; type: functional
HOP-62 = assay: Growth inhibition of human HOP62 cells; type: functional
[4] = read-out: LC50 (the source's name)

COc1cn2c(cc1=O)C(=O)c1ccnc(CC(C)C)c1-2 [PTEROCELLIN A]
MIC (Pseudomonas aeruginosa): >60 µg | MIC (Candida albicans): >60 µg | GI50 (MCF7): 1500 nM | TGI (MCF7): 4.9 µM | CC50 (MCF7; [4]): > 100 µM | GI50 (Malme-3M): 100 nM | TGI (Malme-3M): 300 nM | CC50 (Malme-3M; [4]): 800 nM | GI50 (K562): 3000 nM | LC50 (concentration killing 50% of cells) (K562): > 100 µM | TGI (K562): > 100 µM | GI50 (HOP-92): 2200 nM | TGI (HOP-92): 4.9 µM | CC50 (HOP-92; [4]): 14.1 µM | GI50 (HCT-15): 1600 nM | TGI (HCT-15): 4.2 µM | CC50 (HCT-15; [4]): 17.3 µM | GI50 (A498): 900 nM | TGI (A498): 2200 nM | CC50 (A498; [4]): 5.1 µM | GI50 (KM12): 1600 nM | TGI (KM12): 3.4 µM | CC50 (KM12; [4]): 7.3 µM | GI50 (U-251): 2200 nM | TGI (U-251): 7.5 µM | CC50 (U-251; [4]): 42.5 µM | GI50 (MDA-N): 200 nM | TGI (MDA-N): 400 nM | CC50 (MDA-N; [4]): 600 nM | GI50 (TK-10): 3.1 µM | TGI (TK-10): 6.8 µM | CC50 (TK-10; [4]): 23.1 µM | GI50 (PC-3): 2900 nM | LC50 (concentration killing 50% of cells) (PC-3): 45.1 µM | TGI (PC-3): 8.4 µM | GI50 (SF-539): 1800 nM | TGI (SF-539): 3.6 µM | CC50 (SF-539; [4]): 7.1 µM | GI50 (HCT-116): 1100 nM | LC50 (HCT-116): 11.2 µM | TGI (HCT-116): 2500 nM | GI50 (OVCAR-8): 2200 nM | TGI (OVCAR-8): 17.6 µM | CC50 (OVCAR-8; [4]): > 100 µM | GI50 (EKVX): 2100 nM | TGI (EKVX): 5.8 µM | CC50 (EKVX; [4]): 23.6 µM | GI50 (SF-295): 1300 nM | LC50 (concentration killing 50% of starting cells) (SF-295): 5.2 µM | TGI (SF-295): 2600 nM | GI50 (UACC-62): 1400 nM | LC50 (50% cell kill) (UACC-62): 6 µM | TGI (UACC-62): 2900 nM | GI50 (SW-620): 1500 nM | LC50 (concentration killing 50% of cells) (SW-620): 6.2 µM | TGI (SW-620): 3.1 µM | GI50 (A549): 1300 nM | LC50 (50% cell kill concentration) (A549): > 100 µM | TGI (A549): 5.1 µM | GI50 (SK-MEL-28): 1900 nM | TGI (SK-MEL-28): 4.2 µM | CC50 (SK-MEL-28; [4]): 9.3 µM | GI50 (NCI-H226): 1700 nM | TGI (NCI-H226): 3.5 µM | CC50 (NCI-H226; [4]): 7.4 µM | GI50 (SK-MEL-5): 200 nM | TGI (SK-MEL-5): 300 nM | CC50 (SK-MEL-5; [4]): 600 nM | GI50 (SK-OV-3): 6.1 µM | TGI (SK-OV-3): 21.9 µM | CC50 (SK-OV-3; [4]): 59.2 µM | MIC [1]: 3.9 µg | GI50 (LOX IMVI): 1300 nM | LC50 (LOX IMVI): > 100 µM | TGI (LOX IMVI): 7.4 µM | GI50 (NCI-H460): 800 nM | LC50 (concentration causing 50% cell kill) (NCI-H460): 7.1 µM | TGI (NCI-H460): 2600 nM | GI50 [2]: 1700 nM | TGI [2]: 4.2 µM | CC50 [2, 4]: > 100 µM | Activity [3]: Toxic | GI50 (RXF 393): 3.2 µM | LC50 (RXF 393): 46.6 µM | TGI (RXF 393): 12.3 µM | GI50 (OVCAR-4): 1700 nM | LC50 (OVCAR-4): 7.6 µM | TGI (OVCAR-4): 3.6 µM | GI50 (CAKI-1): 2100 nM | TGI (CAKI-1): 4.6 µM | CC50 (CAKI-1; [4]): 11.1 µM | GI50 (ACHN): 2300 nM | TGI (ACHN): 9.1 µM | CC50 (ACHN; [4]): > 100 µM | GI50 (COLO 205): 1600 nM | TGI (COLO 205): 3.7 µM | CC50 (COLO 205; [4]): 8.4 µM | GI50 (HT-29): 1300 nM | LC50 (HT-29): > 100 µM | TGI (HT-29): 7.2 µM | GI50 (NCI-H23): 300 nM | LC50 (concentration causing 50% net cell kill) (NCI-H23): 6.1 µM | TGI (NCI-H23): 1000 nM | MIC (Amorphotheca resinae): >60 µg | GI50 (SR): 2000 nM | TGI (SR): > 100 µM | CC50 (SR; [4]): > 100 µM | GI50 (NCI-H322M): 1600 nM | LC50 (concentration killing 50% of cells) (NCI-H322M): 5.6 µM | TGI (NCI-H322M): 3000 nM | GI50 (NCI-H522): 1700 nM | TGI (NCI-H522): 3.3 µM | CC50 (NCI-H522; [4]): 6.5 µM | GI50 (SNB-19): 2900 nM | TGI (SNB-19): 11.4 µM | CC50 (SNB-19; [4]): 60 µM | GI50 (HCC 2998): 1600 nM | LC50 (concentration killing 50% of cells) (HCC 2998): 6 µM | TGI (HCC 2998): 3.1 µM | GI50 (OVCAR-3): 1500 nM | TGI (OVCAR-3): 4.6 µM | CC50 (OVCAR-3; [4]): 19.3 µM | MIC (Escherichia coli): >60 µg | GI50 (HOP-62): 1700 nM | TGI (HOP-62): 3.1 µM | CC50 (HOP-62; [4]): 5.6 µM
